# Several values for one entry are separate records, joined by “and”; a condition that tells them apart may be missing. Equal entries are not always repeated.
# How the values were obtained:
# Format in all cases: functional
# Bacteroides eggerthii = experiment: Antimicrobial activity against Bacteroides eggerthii assessed as resistant isolates by agar dilution method
# Method in brief: (§1)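 CLSI agar dilution on enriched brucella agar (5% lysed defibrinated sheep blood, 1 μg/ml vitamin K1), plates made on test day. Log-phase inocula adjusted to 0.5 McFarland; about 10^5 CFU/spot by Steers replicator. Incubated anaerobically at 37°C for 48 h. MIC was the lowest concentration giving a marked change in growth versus the drug-free control plate. Resistance rates used CLSI anaerobe breakpoints. Controls were B. fragilis ATCC 25285 and B. thetaiotaomicron ATCC 29741.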
# [1] = system: Peptoniphilus asaccharolyticus; experiment: Antimicrobial activity against Peptoniphilus asaccharolyticus assessed as resistant isolates by agar dilution method; conditions: pooled result: one value given for 4 cell lines, strains, targets or settings
# Method in brief: (§2)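 Agar dilution following CLSI on brucella agar with 5% lysed defibrinated sheep blood and 1 μg/ml vitamin K1, plates made on test day. Log-phase cells at 0.5 McFarland, about 10^5 CFU/spot by Steers replicator, 48 h anaerobic at 37°C. MIC read as the lowest concentration causing a marked growth change versus control. Resistance counted by CLSI anaerobe breakpoints. Eubacterium lentum ATCC 43055 served as control.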
# Parabacteroides merdae = experiment: Antimicrobial activity against Bacteroides merdae assessed as resistant isolates by agar dilution method; method in brief: as §1
# Finegoldia magna [2] = experiment: Antimicrobial activity against Finegoldia magna assessed as resistant isolates by agar dilution method; method in brief: as §2
# [3] = system: Parabacteroides distasonis; experiment: Antimicrobial activity against Bacteroides distasonis assessed as resistant isolates by agar dilution method; method in brief: as §1
# [Clostridium] innocuum = Antimicrobial activity against Clostridium innocuum assessed as resistant isolates by agar dilution method; conditions: pooled result: one value given for 4 cell lines, strains, targets or settings
# Bacteroides nordii = experiment: Antimicrobial activity against Bacteroides nordii assessed as resistant isolates by agar dilution method; method in brief: as §1
# [4] = system: Bacteroides thetaiotaomicron; experiment: Antimicrobial activity against Bacteroides thetaiotaomicron assessed as resistant isolates by agar dilution method; method in brief: as §1
# Cutibacterium acnes [5] = experiment: Antimicrobial activity against Propionibacterium acnes by agar dilution method in presence of beta-lactamase inhibitor Sulbactam
# Method in brief: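 Log-phase isolates were adjusted to 0.5 McFarland, and about 10^5 CFU/spot was delivered by Steers replicator. Plates were incubated anaerobically at 37°C for 48 h. MIC was the lowest concentration giving a marked growth change versus the control plate. Eubacterium lentum ATCC 43055 was the QC strain, with repeats when out of range.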
# Bacteroides ovatus = experiment: Antimicrobial activity against Bacteroides ovatus assessed as resistant isolates by agar dilution method; method in brief: as §1
# Bacteroides fragilis = experiment: Antimicrobial activity against Bacteroides fragilis assessed as resistant isolates by agar dilution method; method in brief: as §1
# Bacteroides caccae = experiment: Antimicrobial activity against Bacteroides caccae assessed as resistant isolates by agar dilution method; method in brief: as §1
# Propionibacterium = experiment: Antimicrobial activity against Propionibacterium sp. assessed as resistant isolates by agar dilution method; method in brief: as §2
# Phocaeicola vulgatus = experiment: Antimicrobial activity against Bacteroides vulgatus assessed as resistant isolates by agar dilution method; method in brief: as §1
# Finegoldia magna [6] = experiment: Antimicrobial activity against Finegoldia magna by agar dilution method in presence of beta-lactamase inhibitor Sulbactam
# Method in brief: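 Gram-positive anaerobes were tested by CLSI agar dilution on brucella agar enriched with 5% lysed defibrinated sheep blood and 1 μg/ml vitamin K1. Inoculum was log-phase growth at 0.5 McFarland, about 10^5 CFU/spot by replicator. Incubation was anaerobic, 37°C, 48 h. MIC was the lowest concentration with a marked growth change versus the drug-free plate. Eubacterium lentum ATCC 43055 was the control, and tests were repeated if it fell outside the CLSI range.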
# Cutibacterium acnes [7] = experiment: Antimicrobial activity against Propionibacterium acnes assessed as resistant isolates by agar dilution method; method in brief: as §2
# Clostridioides difficile = experiment: Antimicrobial activity against Clostridium difficile by agar dilution method in presence of beta-lactamase inhibitor Sulbactam
# Method in brief: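 MICs by CLSI agar dilution on enriched brucella agar (5% lysed defibrinated sheep blood, 1 μg/ml vitamin K1). Log-phase inoculum at 0.5 McFarland, about 10^5 CFU/spot by replicator. Plates held anaerobically at 37°C for 48 h. Endpoint was the lowest concentration giving a marked change in growth against the control plate. Eubacterium lentum ATCC 43055 was the control.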
# Bacteroides uniformis = experiment: Antimicrobial activity against Bacteroides uniformis assessed as resistant isolates by agar dilution method; method in brief: as §1
smiles,measurement,setting,value
CC1(C)S[C@@H]2[C@H](NC(=O)[C@H](N)c3ccccc3)C(=O)N2[C@H]1C(=O)O [AMPICILLIN],Activity,Bacteroides eggerthii,0%
same,Activity,[1],0%
same,Activity,Parabacteroides merdae,0%
same,Activity,Finegoldia magna [2],0%
same,Activity,[3],6.7%
same,Activity,[Clostridium] innocuum,5.6%
same,Activity,Bacteroides nordii,0%
same,Activity,[4],3.8%
same,MIC,Cutibacterium acnes [5],0.25 µg/mL and 0.5 µg/mL
same,MIC,"Cutibacterium acnes [5]; Cutibacterium acnes, read-out: MIC",0.25 µg/mL
same,Activity,Bacteroides ovatus,11.4%
same,Activity,Bacteroides fragilis,4.5%
same,Activity,Bacteroides caccae,0%
same,Activity,Propionibacterium,0%
same,Activity,Phocaeicola vulgatus,0%
same,MIC,Finegoldia magna [6],2 µg/mL
same,MIC,"Finegoldia magna [6]; Finegoldia magna, read-out: MIC",2 µg/mL
same,Activity,Cutibacterium acnes [7],0%
same,MIC,Clostridioides difficile,4 µg/mL
same,Activity,Bacteroides uniformis,0%

# — ChEMBL document CHEMBL1275561, “In vitro activities of doripenem, a new broad-spectrum carbapenem, against recently collected clinical anaerobic isolates, with emphasis on the Bacteroides fragilis group” (2008)
